Assay results pooled from the literature.
Protocols differ between the studies behind these lines.

| SMILES | target or system | assay | test system | setting | measurement | result |
| --- | --- | --- | --- | --- | --- | --- |
| O=C1O[C@H]([C@@H](O)CO)C(O)=C1O | – | ABTS scavenging | – | – | IC50 | 4.24 µg/mL |
| CCCCCCCCCCCCCCCCOP(=O)([O-])OCC[N+](C)(C)C | Leishmania donovani | parasite growth | THP-1 | 72 h, intracellular, amastigote | IC50 | 3.78 µM |
| CCCCCCCCCCCCCCCCCCOc1ccccc1CC(=O)OCC[N+]1(C)CCCCC1 | NCI-H522 | cell growth or viability, SRB | – | 10 µM | inhibition | 66.7% |
| C[C@@H]1[C@H](O)[C@@H](C)/C=C/C=C/C=C/C=C/C=C/C=C/C=C/[C@H](O[C@@H]2O[C@H](C)[C@@H](O)[C@H](N)[C@@H]2O)C[C@@H]2O[C@](O)(C[C@@H](O)C[C@@H](O)[C@H](O)CC[C@@H](O)C[C@@H](O)CC(=O)O[C@H]1C)C[C@H](O)[C@H]2C(=O)O | Leishmania donovani | parasite growth | THP-1 | 72 h, intracellular, amastigote | IC50 | 0.6 µM |
| c1ccc(-c2ccc3c(c2)NC(C2Nc4cc(-c5ccccc5)ccc4O2)O3)cc1 (stereo not drawn) | Leishmania donovani | parasite growth, resazurin | – | 72 h, promastigote | IC50 | 9.21 µM |
| CCCCCCCCCCCCCCCCCCOc1ccccc1CC(=O)OCC[N+](C)(C)C | NCI-H522 | cell growth or viability, SRB | – | 10 µM | inhibition | 97.8% |
| CCOc1ccc(Nc2c3c(nc4ccccc24)CCC3)cc1 | Leishmania donovani | parasite growth | THP-1 | 72 h, intracellular, amastigote | IC50 | 0.78 µM |
| Oc1ccc(C2NCCc3cc(O)c(O)cc32)cc1O (stereo not drawn) | – | ABTS scavenging | – | 10 min, dark | IC50 | 4.93 µM |
| CCCCCCCCCCCCCCCCCCOc1ccccc1CC(=O)OCC[N+]1(C)CCCC1 | NCI-H522 | cell growth or viability, SRB | – | 10 µM | inhibition | 93.2% |
| CCCCCCCCCCC1NCCc2cc(O)c(O)cc21 (stereo not drawn) | – | ABTS scavenging | – | 10 min, dark | IC50 | 69.9 µM |
| CCCCC[C@H](O)/C=C/[C@@H]1[C@@H](C/C=C\CCCC(=O)O)[C@@H](O)C[C@H]1O | Leishmania donovani | parasite growth, resazurin | – | 72 h, promastigote | IC50 | > 100 µM |
| COc1cc(C2NCCc3cc(O)c(O)cc32)ccc1O (stereo not drawn) | – | ABTS scavenging | – | 10 min, dark | IC50 | 14 µM |
| c1ccc(Oc2ccc(Nc3c4c(nc5ccccc35)CCC4)cc2)cc1 | Leishmania donovani | parasite growth | THP-1 | intracellular, amastigote | IC50 | 0.57 µM |
| O=C1O[C@H]([C@@H](O)CO)C(O)=C1O | – | ABTS scavenging | – | 20 min | IC50 | 54.5 µg/mL |
| CCCCCCCCCC1NCCc2cc(O)c(O)cc21 (stereo not drawn) | – | ABTS scavenging | – | 10 min, dark | IC50 | 57.3 µM |
